# Bioassay records as filed in PubChem BioAssay.
# Compounds with a hit are over-represented: about 4.3% of the library has one in this group of screens.
# STAT3 blocker – inhibitors of IL-6 induced STAT3 signaling; U3A cells, IL-6 STAT3-luciferase reporter, luminescence; host cell line lacks STAT1; inhibition, % at 5.5 µM; 190,000 tested, 0.89% active;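 active = inhibition above the mean inhibition across all screened compounds plus 3 SD, cut at about 44% in these data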;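 note: 0% = DMSO only wells and 100% = 100 µM nifuroxazide control wells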
# STAT3 act-1 – increases IL-6 driven STAT3 reporter signal; U3A cells, IL-6 STAT3-luciferase reporter, luminescence; 100% = signal with IL-6 EC80 alone; activation (% of control), % at 5.6 µM; 190,000 tested, 0.91% active;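 active = activation above the screen-wide mean of compound activation plus 3 SD, cut at about 130% in these data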;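 note: 0% = background luminescence of wells with medium and substrate only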
#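 System – human U3A cells carrying STAT3-luciferase construct · Probe or stimulus – Interleukin-6, 33 ng/mL · Schedule – compound 1 h, then IL-6 6 h at 37 °C · Signal – luminescence from STAT3-driven luciferase reporter · Evaluation – percent of IL-6-only median luminescence · Benchmarks – IL-6-only high control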
# STAT1 act-1 – increases IFN-gamma driven STAT1 reporter signal; activation (% of control), % at 5.5 µM; NIH 3T3 STAT1-luciferase reporter, luminescence; 100% = IFN-gamma alone, no compound; 200,000 tested, 2.6% active;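 active = activation above the screen-wide mean activation plus 3 SD, cut at about 130% in these data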;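 note: raw ratio to IFN-gamma control signal so 100% means no change and 0% no light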
# STAT1 inh – inhibitors of IFN-gamma induced STAT1 signaling; NIH 3T3 STAT1-luciferase reporter, luminescence; 200,000 tested, 0.35% active; inhibition, % at 5.5 µM; AID 920;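 active = inhibition above a set limit, the mean inhibition across all tested compounds plus 3 SD, cut at about 34% in these data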;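 note: 0% = IFN-gamma with DMSO and 100% = IFN-gamma with 300 µM nifuroxazide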
# STAT3 act-2 – STAT3 activation, confirmation assay | shares compounds with STAT3 act-1 | U3A STAT3-luciferase reporter, IL-6 potentiation, luminescence; U3A cells lack STAT1; 100 means same as IL-6 alone | potentiation (% of control), % at 5.7 µM | 1,200 tested, 64% active;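 active = percent activation of the STAT3 luciferase reporter above a set limit taken from the earlier primary screen, cut at about 130% in these data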;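 note: 0% = background signal of medium plus substrate and 100% = median of IL-6 with DMSO wells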
# NFkB act 2 – NF-kappaB activation in STAT3 activator counter-screen; shares compounds with STAT3 act-1; human cells, NF-kappaB reporter activation; activation (% of control), % at 5.7 µM; 1,200 tested, 11% active; in the data active = activation above about 120%;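 note: reporter induced by TNF-alpha stimulation; 100% = median of stimulated DMSO wells and 0% = no signal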
# STAT1 act-2 – activates STAT1, counter-screen to STAT3 activators; shares compounds with STAT3 act-1; NIH 3T3 STAT1-luciferase reporter, IFN-gamma, luminescence; activation (% of control), % at 5.7 µM; 1,200 tested, 13% active; AID 1318;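 active = activation above the solvent-only control well mean plus 3 SD, set per screening run, cut at about 120% in these data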;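 note: 100% = IFN-gamma with DMSO median signal so 100% means no change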
# Numbers without * were called inactive; i = inactive; nt = no result given.
SMILES,STAT3 blocker,STAT3 act-1,STAT1 act-1,STAT1 inh,STAT3 act-2,NFkB act 2,STAT1 act-2
O=C(Nc1ccccc1)Nc1cccc2cccnc12,-62.0,149.7*,121.0,-23.1,147.3*,136.2*,151.8*
CCN(C(=O)COC(=O)/C=C/c1ccccc1[N+](=O)[O-])C1CCS(=O)(=O)C1 (stereo unspecified),-51.3,149.2*,70.7,32.4,141.1*,105.2,71.2
Cc1ccc(-n2nc(C)c3c2OC(N)=C(C#N)C3c2ccc(C)o2)cc1 (stereo unspecified),-28.7,126.0,98.8,-7.7,nt,nt,nt
Cc1nn(C)c(Cl)c1C(=O)NCC(=O)Nc1ccc(C(C)C)cc1,1.8,100.5,100.0,-0.7,nt,nt,nt
CN(C)c1nc(OCCNC(=O)COc2ccc(Cl)cc2Cl)nc(N(C)C)n1,-48.8,146.1*,96.5,3.8,127.2,98.3,91.5
CCOC(=O)C1=C(NC(=S)NC(=O)c2ccccc2)c2ccccc2CC1C(C)C (stereo unspecified),-41.3,139.1*,103.3,-3.7,126.4,73.7,105.3
O=C(N/N=C/c1ccsc1)c1ccccn1,-5.7,106.1,127.5,-30.8,nt,nt,nt
Cc1ccc(C(=O)N2CCN3C(=O)c4ccccc4C23c2ccc(Cl)cc2)cc1 (stereo unspecified),i,558.9*,82.3,22.0,487.1*,126.3*,77.1
O=C(COc1ccc(CO)cc1)Nc1ccc(F)cc1,-4.6,107.6,102.3,-2.5,nt,nt,nt
O=c1c(Br)c(N2CCOCC2)cnn1-c1ccccc1,12.9,95.8,123.6,-28.1,nt,nt,nt
O=C(CNc1ccc(Br)cc1)NNC1=NCCC1,-0.5,108.5,100.7,-0.7,nt,nt,nt
Cc1ccc([N+](=O)[O-])cc1NC(=O)c1cccs1,27.3,80.2,96.9,2.9,nt,nt,nt
Cc1ccc(NC(=O)c2c(Cl)n(C)c3ccccc23)cc1,-67.6,169.9*,107.9,-8.7,190.3*,122.8*,131.7*
CCOc1ccc(N(CC(=O)NN=C2CCCC2)S(C)(=O)=O)cc1,-1.8,105.5,100.7,-2.4,nt,nt,nt
CC12CCC(C(=O)Nc3nccs3)(OC1=O)C2(C)C (stereo unspecified),-0.9,104.8,107.3,-8.0,nt,nt,nt
COC(=O)c1cccc(NC(=O)CCCOc2cccc(C)c2)c1,-35.1,136.1*,104.1,-4.5,112.6,105.1,102.0
O=C(Cn1cccc1C(=O)c1ccccc1)NCc1cccc(Cl)c1,6.4,96.5,104.3,-6.2,nt,nt,nt
O=C(COC(=O)/C=C/c1ccccc1[N+](=O)[O-])NCC(F)(F)F,-63.0,149.9*,80.1,21.3,162.5*,104.1,100.5
CCOC(=O)/C=C/C(=O)Nc1nccs1,1.9,97.2,71.2,31.5,nt,nt,nt
Cc1cc(C)n(-c2nc(C)nc3c2cnn3-c2ccccc2)n1,-59.6,155.3*,105.7,-6.3,150.7*,107.5,98.8
Cn1cnnc1Sc1ccc(C(=O)NCCC23CC4CC(CC(C4)C2)C3)cc1[N+](=O)[O-],-17.1,110.1,109.3,-10.3,nt,nt,nt
CCOC(=O)c1c(CSc2cccs2)n(C)c2cc(Br)c(O)c(CN(C)C)c12,-8.7,108.4,93.6,5.5,nt,nt,nt
Cc1ccc(N/N=C2\CS(=O)(=O)N(C)c3ccsc32)cc1,-49.4,140.8*,109.9,-10.7,143.5*,120.6*,119.3
CCSc1nnc2ccc(-c3ccco3)nn12,3.1,101.5,104.4,-7.9,nt,nt,nt
OC1(c2ccccc2)c2ccccc2-c2ncccc21 (stereo unspecified),-40.9,137.4*,103.4,-4.0,134.3*,98.4,99.8
SMILES,STAT3 blocker,STAT3 act-1,STAT1 act-1,STAT1 inh,STAT3 act-2,NFkB act 2,STAT1 act-2
COCc1cc(C)nc2sc(C(=O)NN)c(-n3cccc3)c12,-37.1,136.8*,97.0,4.8,139.0*,118.0,100.8
O=C(Cc1cnc2ncnn2c1)N1CCc2c([nH]c3ccccc23)C1c1ccccc1F (stereo unspecified),-49.1,144.2*,90.6,8.4,140.2*,104.0,102.0
O=C(Nc1ccccc1O)c1csc2c1CCCC2,-54.8,150.7*,105.4,-8.0,149.0*,118.2,97.5
Cc1cc(Br)c2c(c1)C(O)(N1CCCCC1C)C(=O)N2 (stereo unspecified),3.4,104.8,102.7,-2.9,nt,nt,nt
Cc1ccc(C(=O)N2CCN(S(=O)(=O)c3ccc(C)cc3)CC2)cc1,-56.3,146.2*,95.6,4.6,112.0,103.4,99.2
CCOC(=O)N1CCN(C(=O)c2ccc3c(=O)n(Cc4ccccc4)c(=S)[nH]c3c2)CC1,-1.0,104.0,105.9,-6.4,nt,nt,nt
